Assay results reported in paper PMC8458670 (Slas Discovery, 2022).

Columns and labels:
[1] = molecular target: nsp14 (amino acids 1-527) (Severe acute respiratory syndrome coronavirus 2, UniProt P0DTD1); test: Surface plasmon resonance binding to biotinylated nsp14; parameters: species or system SARS-CoV-2
How it was run: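 SPR used N-terminally biotinylated nsp14 (aa 1–527) coupled on a CM5 chip, with C-terminally biotinylated SETD3 (aa 1–605) as control. Test compounds were injected at five concentrations (0.6–50 µM, or 0.06–5 µM for some) at 50 µL/min. Running buffer was HBS-EP Plus (10 mM HEPES pH 7.4, 150 mM NaCl, 2 mM EDTA, 0.005% Tween-20) with 0.5% DMSO. Contact time was 60 s and dissociation 120 s, with blank-buffer and DMSO (0.4–0.6%) corrections.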

[2] = molecular target: SARS-CoV-2 nsp14 (Severe acute respiratory syndrome coronavirus 2, UniProt P0DTD1); test: Radiometric nsp14 MTase activity assay; type: biochemical

Nc1ncnc2c1ncn2[C@@H]1O[C@H](CSCC[C@H](N)C(=O)O)[C@@H](O)[C@H]1O [SAH, S-Adenosylhomocysteine] was tested. Which Kd [1] did it give?
The Kd was 0.14 µM.

And the IC50 [2]?
Its IC50 is 0.13 ± 0.03 µM.
